The subject of one test is DU145 xenografts. Put plainly: Anti-tumor activity in human prostate cancer DU145 xenografts in nude mice. Format: in vivo, human tumor in BALB/c-nu/nu mice. Particulars: taxol alone, 60 mg/kg i.v. day 0; data not shown. The gist of the method: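 DU145 cells implanted s.c. into right flank of 5–6-week-old male BALB/c nude mice; tumor pieces passaged s.c. into new mice. At ~100 mm3 (day 0), six mice/group. Taxol 60 mg/kg i.v. on day 0; test compound or vehicle given intratumorally on days 0 and 5. Caliper volume = longest × shortest²/2; body weight tracked; Student's t test.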
On the technique in general: In xenograft studies the graft and the host belong to different species.

In a further test the test system is endogenous p27^Kip1. The class given is cell-based, human. Particulars: 20 μM FITC-labeled peptide, 24 h (Fig. 2B). The method in brief:
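DU145 cells (RPMI 1640, 10% FBS, 100 ug/ml kanamycin, 5% CO2) were exposed to 20 uM FITC-labeled cell-permeable peptides, or no peptide, for 24 h. Whole lysates or separated cytoplasmic and nuclear fractions were immunoblotted for endogenous p27Kip1 using nitrocellulose and ECL, with β-actin and topoisomerase II as markers. For localization, cells were formaldehyde-fixed, stained with anti-p27Kip1 and Alexa Fluor 568 secondary, and counterstained with Hoechst 33342.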

For test [1], the system named is DU145 cells. Format: cell-based, human. Conditions: for intracellular accumulation, fluorescence microscopy: 20 µM FITC-labeled peptide, 4 h (Fig. S1A; method section: 10 μM). The method in brief: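 FITC-labeled peptides were added to the DU145 culture medium at 10 um and incubated for 4 h. Intracellular distribution of fluorescein was then imaged by fluorescence microscopy with a CCD camera.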

Test [2] relates to DU145 cells. Put plainly: Flow cytometric cell cycle analysis of DU145 cells. Format: cell-based, human. Particulars: 20 μM peptide, 24 h (Fig. 2A). On the technique in general: A flow cytometer gives signals particle by particle.
Test [3] relates to DU145 cells. Put plainly: Apoptosis of DU145 cells. Format: cell-based, human. Particulars: 20 μM peptide, 72 h; flow cytometry (Fig. 3A).

Regarding `CC(=O)O[C@H]1C(=O)[C@@]2(C)[C@H]([C@H](OC(=O)c3ccccc3)[C@]3(O)C[C@H](OC(=O)[C@H](O)[C@@H](NC(=O)c4ccccc4)c4ccccc4)C(C)=C1C3(C)C)[C@]1(OC(C)=O)CO[C@@H]1C[C@@H]2O` [taxol], the “inhibitory effect on tumor growth, given alone” value in the test with DU145 xenografts is reported as “did not show an inhibitory effect”.

With GGGRRRRRRGC-KKPGLDRDQT [R8-T198mu], the “expression of p27^Kip1” value with endogenous p27^Kip1 is recorded as “not R8-T198mu enhances the expression of p27^Kip1”. The “intracellular accumulation, fluorescence microscopy” value in the test with DU145 cells [1] is given as “had accumulated in cells”. In the test on DU145 cells [1] (FITC-labeled peptide (Fig. S1B)), the “intracellular accumulation, flow cytometric analysis” value is “had accumulated almost equally in cells”. Moreover, in the test on DU145 cells [2], the “increase in the number of cells in G1 phase” value was “not with Arg^8 and R8-T198mu”. Also, the “increase in the sub-G1 fraction” value in the test on DU145 cells [3] was “not with R8-T198mu”.

As for “GGGRRRRRRRRGC [Arg^8, reference compound]”, in the test on DU145 cells [1], the “intracellular accumulation, fluorescence microscopy” value is “had accumulated in cells”. Besides, in the test with DU145 cells [2], the “increase in the number of cells in G1 phase” value is “not with Arg^8 and R8-T198mu”.

The values above are taken from article PMC3024764 (The Journal of Biological Chemistry, 2010).
